PglD inh: C. jejuni PglD acetyltransferase inhibitors, primary screen, biochemical, DTNB colorimetric, single point; inhibition, % at 12.5 µM; UDP-N-acetylbacillosamine N-acetyltransferase PglD (Campylobacter jejuni); 0.098% of 360,000 active; purified PglD enzyme, DTNB colorimetric CoA detection; AID 602405, 2012; in the data active = inhibition above about 16%, passing the limit was not always enough
SKKanGAS inh: S. pyogenes SKKanGAS growth inhibitors in kanamycin, primary screen, streptokinase expression inhibitor project, SKKanGAS strain, BacTiter-Glo luminescence; 6 h; inhibition, % at 7.5 µM; 1.3% of 300,000 active;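 active = mean replicate score, as percent of positive control median, at least 50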;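 also: strain carries kanamycin resistance gene driven by streptokinase promoter and grows in 40 µg/ml kanamycin; loss of luminescence reflects streptokinase promoter inhibition or plain growth inhibition; 0% = median of DMSO wells and 100% = positive control at its reference dose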
Rtt109 HAT inh: inhibitors of C. albicans Rtt109/Vps75 HAT, primary screen, biochemical, ThioGlo CoA-SH fluorescence, plate reader; inhibition, % at 34.9 µM; purified Rtt109/Vps75, 4 h; 0.16% of 330,000 active; Histone acetyltransferase RTT109 (Candida albicans (strain SC5314 / ATCC MYA-2876)), …;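 active = inhibition of at least 50% in every replicate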
Target sequence (Q5AAJ8 whole entry, looked up): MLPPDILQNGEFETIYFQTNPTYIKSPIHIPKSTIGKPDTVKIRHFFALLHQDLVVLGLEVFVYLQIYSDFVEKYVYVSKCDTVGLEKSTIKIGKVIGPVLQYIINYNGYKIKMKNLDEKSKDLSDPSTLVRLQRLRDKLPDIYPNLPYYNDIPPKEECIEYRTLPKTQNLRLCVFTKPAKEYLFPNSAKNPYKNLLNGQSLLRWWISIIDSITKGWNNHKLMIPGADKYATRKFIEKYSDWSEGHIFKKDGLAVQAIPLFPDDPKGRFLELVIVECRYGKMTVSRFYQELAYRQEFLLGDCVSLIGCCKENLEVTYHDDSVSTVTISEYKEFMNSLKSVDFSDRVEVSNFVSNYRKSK
PfHsp90 set2: growth inhibition of PfHsp90-expressing yeast, primary screen, antimalarial PfHsp90 inhibitor project, S. cerevisiae, BacTiter-Glo luminescence, single point, set 2 | AID 504621, 2011 | 0.32% of 310,000 active | inhibition, % at 9.4 µM | BacTiter-Glo ATP, 48 h; yeast lacking PDR1 and PDR3 efflux regulators;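 active = every replicate shows inhibition above about 80%, whatever the replicate mean, limit read from the data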;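 also: 0% = DMSO neutral controls and 100% = 20 µM radicicol positive controls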
CSC inhib: cancer stem cell viability inhibitors, primary screen, luminescence | 1.1% of 300,000 active | cancer stem cell-like cells viability | inhibition, % at 7.5 µM; in the data active = inhibition above about 75%; tested in HMLE shEcad cells
FN deposition inh: inhibitors of fibronectin matrix deposition, primary screen, AH1F cells, Alexa488-fibronectin fluorescence, plate reader; AH1F fibroblasts, overnight; inhibition, % at 12.6 µM; 0.086% of 350,000 active;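 active = mean inhibition across replicates of 30% or more, regardless of how many single replicates reach that level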;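 also: positive control wells lacked labelled fibronectin entirely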
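Material – AH1F fibroblast monolayer, labelled fibronectin deposition · Reagent – labelled fibronectin 24 nM · Timing – 1 h adhesion, overnight exposure · Measured by – fluorescence at 485 nm excitation, 525 nm emission · Read-out – inhibition of fibronectin deposition signal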
PglD inh SP: PglD acetyltransferase inhibitors, confirmation, biochemical, DTNB absorbance, single point, cherry-picked samples; 320 tested, under 10 active; AID 743156, 2013; shares compounds with PglD inh; inhibition, % at 20 µM; Purified C. jejuni PglD, DTNB absorbance 412 nm;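 active = mean inhibition across replicates of at least 20% with every single replicate also at 20% or more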;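 also: initial rate of CoA release by acetyl transfer from AcCoA to the UDP-4-amino sugar; 0% = median of neutral control wells and 100% = median of positive control wells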
* = called active by the depositor. Only some compounds are listed: those with a hit (about 1.7% of all), similar ones and a draw of the others.

`CC1=CC(=NOC(=O)/C=C/c2ccccc2)C=C(C)C1=O` gave PglD inh 28*, SKKanGAS inh 8, Rtt109 HAT inh 3, CSC inhib 8 and PglD inh SP -1.
For COc1ccc(NC(=O)Nc2ccc3c(c2)CC(=O)N([C@@H](C)CO)C[C@@H](C)[C@@H](CN(C)C(=O)Nc2ccc(C(F)(F)F)cc2)O3)cc1 the results were PglD inh -6.
`Cc1cc(C)cc(N(C(C)C(=O)N2CCCC2)S(C)(=O)=O)c1` (stereo not drawn) gave PglD inh 75*, SKKanGAS inh 0, Rtt109 HAT inh -3, PfHsp90 set2 -17, CSC inhib -16, FN deposition inh 4 and PglD inh SP -9.
Screening CCN(c1ccc(OC)cc1)S(=O)(=O)c1nnc(NC(=O)c2ccco2)s1 returned PglD inh 1, SKKanGAS inh 23, Rtt109 HAT inh -2, PfHsp90 set2 4, CSC inhib 8 and FN deposition inh -11.
`O=S(=O)(c1cccs1)N1CCN(Cc2nc3ccccc3s2)CC1` gave PglD inh 24*, SKKanGAS inh 8, Rtt109 HAT inh 3, CSC inhib 15, FN deposition inh 9 and PglD inh SP -1.
For COc1cccc2cc(-c3nnc(-c4ccccc4)o3)c(=O)oc12 the results were PglD inh 21*, SKKanGAS inh 0, PfHsp90 set2 -5, CSC inhib -5, FN deposition inh -3 and PglD inh SP 4.
For CN1/C(=C\C(=O)Nc2cccc(Cl)c2)C(C)(C)c2ccccc21 the results were PglD inh 20*, SKKanGAS inh 7, PfHsp90 set2 -2, CSC inhib 43, FN deposition inh 11 and PglD inh SP 13.
Screening C=CCNc1nc(Cl)nc(Nc2ccc(OCC)cc2)n1 returned PglD inh 29*, SKKanGAS inh -13, Rtt109 HAT inh -10, PfHsp90 set2 8, CSC inhib -1, FN deposition inh -2 and PglD inh SP 3.
C[C@@H]1CCCCO[C@H](CN(C)C(=O)c2ccncc2)[C@@H](C)CN([C@H](C)CO)C(=O)c2cc(NC(=O)c3ccccc3)ccc2O1 was read as PglD inh -1.
C[C@@H]1CN([C@H](C)CO)C(=O)c2cc(C3=CCCC3)cnc2O[C@H]1CN(C)S(C)(=O)=O was read as PglD inh 4.
For CCCNC(=O)[C@@H]1[C@@H](CO)[C@@H]2Cn3c(ccc(-c4ccccc4F)c3=O)[C@H]1N2C(C)=O the results were PglD inh 3.
For O=C(Nc1nc(-c2ccccc2)cs1)c1cccc([N+](=O)[O-])c1 the results were PglD inh -1, SKKanGAS inh 19, Rtt109 HAT inh -4, CSC inhib 19 and FN deposition inh 5.
Screening c1ccc(COc2ncnc3c2ncn3CCCNCc2cccs2)cc1 returned PglD inh 28*, FN deposition inh 5 and PglD inh SP 1.
CCOC(=O)C1CCCN(C2CC(=O)N(c3ccccc3)C2=O)C1 (stereo not drawn) was read as PglD inh 27*, SKKanGAS inh 1, Rtt109 HAT inh 18, PfHsp90 set2 -24, CSC inhib -1, FN deposition inh 7 and PglD inh SP -3.
`CCC(=O)N1CC2(C1)[C@@H](c1ccc(-c3ccccc3C)cc1)[C@@H](CO)N2C(=O)CC` gave FN deposition inh -1.
